Experimental data as given in ChEMBL document CHEMBL3044956, “Nematicidal and antifungal activities of annonaceous acetogenins from Annona squamosa against various plant pathogens” (J Agric Food Chem, 2011).
In brackets after ≈: the same amount, converted by molar mass.

What was measured:
[1] = system: Blumeria hordei; assay: In vivo antifungal activity against Blumeria graminis f. sp. hordei infected barley seedlings assessed as control of barley powdery mildew disease development at 100 ug/ml treated 1 day before spore inoculation measured 3-7 days after inoculation; type: functional
Method in brief: (§1)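 Potted seedlings sprayed to runoff with material dissolved in MeOH and diluted in 0.025% Tween 20 (5% MeOH); controls got the Tween/MeOH solution alone. Inoculated with spores or mycelial suspension 1 day later. Infected leaf or sheath area rated 3–7 days after inoculation; % control = 100(A−B)/A. Randomized complete block design, three replicates, run in duplicate; Tukey HSD.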

[2] = system: Blumeria hordei; assay: In vivo antifungal activity against Blumeria graminis f. sp. hordei infected barley seedlings assessed as control of barley powdery mildew disease development at 1 ug/ml treated 1 day before spore inoculation measured 3-7 days after inoculation; type: functional; method in brief: as §1
[3] = system: Puccinia recondita; assay: In vivo antifungal activity against Puccinia recondita infected wheat seedlings assessed as reduction in wheat leaf rust disease symptoms development at 500 ug/ml treated 1 day before spore inoculation measured 7 days after inoculation; type: functional; parameters: scale not given: the % may be the effect or the level left; method in brief: as §1
[4] = system: Colletotrichum coccodes; assay: In vivo antifungal activity against Colletotrichum coccodes infected red pepper seedlings assessed as control of red pepper anthracnose development at 500 ug/ml treated 1 day before spore inoculation measured 3-7 days after inoculation; type: functional; method in brief: as §1
[5] = system: Meloidogyne incognita; assay: Nematicidal activity against second juvenile stage (J2) of Meloidogyne incognita (root-knot nematode) assessed as mortality incubated in the dark at 28 degC after 3 days by light microscopy (benficial crop Tomato); type: functional; details: 72 h
Method in brief: (§2)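 M. incognita eggs taken from infected tomato roots with hypochlorite and J2s hatched in Baermann funnels at 28 °C. J2s from the first 3 days kept in 0.01% Tween 20 water and used within 24 h. About 100 J2s per well; stock added 1:100 in DMSO or MeOH (≤1%). Plates kept shaking in the dark at 28 °C, scored by microscope at 1, 2 and 3 days. Mortality Abbott-corrected. Two runs, three replicates each.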

[6] = system: Pyricularia oryzae; assay: In vivo antifungal activity against Magnaporthe oryzae infected rice seedlings assessed as control of rice blast disease development at 500 ug/ml treated 1 day before spore inoculation measured 3-7 days after inoculation; type: functional; method in brief: as §1
[7] = system: Rhizoctonia solani; assay: In vivo antifungal activity against Rhizoctonia solani infected rice seedlings assessed as control of rice sheath blight disease development at 500 ug/ml treated 1 day before spore inoculation measured 3-7 days after inoculation; type: functional; method in brief: as §1
[8] = system: Meloidogyne incognita; assay: Nematicidal activity against second juvenile stage (J2) of Meloidogyne incognita (root-knot nematode) assessed as mortality incubated in the dark at 28 degC after 1 day by light microscopy (benficial crop Tomato); type: functional; details: 24 h; method in brief: as §2
[9] = system: Rhizoctonia solani; assay: In vivo antifungal activity against Rhizoctonia solani infected rice seedlings assessed as control of rice sheath blight disease development at 250 ug/ml treated 1 day before spore inoculation measured 3-7 days after inoculation; type: functional; method in brief: as §1
[10] = system: Colletotrichum coccodes; assay: In vivo antifungal activity against Colletotrichum coccodes infected red pepper seedlings assessed as control of red pepper anthracnose development at 250 ug/ml treated 1 day before spore inoculation measured 3-7 days after inoculation; type: functional; method in brief: as §1
[11] = system: Blumeria hordei; assay: In vivo antifungal activity against Blumeria graminis f. sp. hordei infected barley seedlings assessed as control of barley powdery mildew disease development at 500 ug/ml treated 1 day before spore inoculation measured 3-7 days after inoculation; type: functional; method in brief: as §1
[12] = system: Pyricularia oryzae; assay: In vivo antifungal activity against Magnaporthe oryzae infected rice seedlings assessed as control of rice blast disease development at 250 ug/ml treated 1 day before spore inoculation measured 3-7 days after inoculation; type: functional; method in brief: as §1
[13] = system: Botrytis cinerea; assay: In vivo antifungal activity against Botryotinia fuckeliana infected in tomato seedlings assessed as control of tomato gray mold disease development at 125 ug/ml treated 1 day before spore inoculation measured 3-7 days after inoculation; type: functional; method in brief: as §1
[14] = system: Rhizoctonia solani; assay: In vivo antifungal activity against Rhizoctonia solani infected rice seedlings assessed as control of rice sheath blight disease development at 125 ug/ml treated 1 day before spore inoculation measured 3-7 days after inoculation; type: functional; method in brief: as §1
[15] = system: Botrytis cinerea; assay: In vivo antifungal activity against Botryotinia fuckeliana infected in tomato seedlings assessed as control of tomato gray mold disease development at 500 ug/ml treated 1 day before spore inoculation measured 3-7 days after inoculation; type: functional; method in brief: as §1
[16] = system: Bursaphelenchus xylophilus; assay: Nematicidal activity against second juvenile stage (J2) of Bursaphelenchus xylophilus assessed as mortality after 2 days by microtiter plate assay method (Beneficial crop Pine); type: functional; details: 48 h
Method in brief: (§3)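 Pine wood nematodes reared on B. cinerea mycelia on PDA for 7 days at 28 °C. J2s collected in 0.01% Triton X-100 water and tested in microtiter plates. Compounds in DMSO or MeOH, solvent ≤1%; solvent-only controls. Concentrations 0.004–1 μg/mL. Mortality Abbott-corrected; LC50 by probit. Two runs, three replicates each.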

[17] = system: Phytophthora infestans; assay: Antifungal activity against Phytophthora infestans assessed as inhibition of radial mycelial growth at 11.11 to 900 ug/ml incubated at 20 degC for 5 to 7 days by poison plate assay; type: functional
Method in brief: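 Poison-plate assay: material in MeOH added 1:100 to V8-agar at 50 °C, 2 mL per well of six-well plates, centre-inoculated with a 5 mm plug from the colony margin. Incubated at 20 °C until control growth reached the edge. Controls were 1% MeOH. Read as % inhibition of radial growth. Two runs, four replicates each. IC50 by probit.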

[18] = system: Puccinia recondita; assay: In vivo antifungal activity against Puccinia recondita infected wheat seedlings assessed as reduction in wheat leaf rust disease symptoms development at 125 ug/ml treated 1 day before spore inoculation measured 7 days after inoculation; type: functional; parameters: scale not given: the % may be the effect or the level left; method in brief: as §1
[19] = system: Meloidogyne incognita; assay: Nematicidal activity against second juvenile stage (J2) of Meloidogyne incognita (root-knot nematode) assessed as mortality incubated in the dark at 28 degC after 2 days by light microscopy (benficial crop Tomato); type: functional; details: 48 h; method in brief: as §2
[20] = system: Phytophthora infestans; assay: In vivo antifungal activity against Phytophthora infestans zoospores infected tomato seedlings assessed as control of tomato late blight disease development treated 1 day before spore inoculation measured 3 days after inoculation; type: functional, organism-based; method in brief: as §1
[21] = system: Bursaphelenchus xylophilus; assay: Nematicidal activity against second juvenile stage (J2) of Bursaphelenchus xylophilus assessed as mortality at >0.33 ug/ml after 2 days by microtiter plate assay method (Beneficial crop Pine); type: functional; method in brief: as §3
[22] = system: Phytophthora infestans; assay: Antifungal activity against Phytophthora infestans assessed as inhibition of sporangium germination incubated at 20 degC for 24 hr by light microscopy; type: functional, organism-based
Method in brief: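 Sporangium germination: compounds serially diluted in MeOH (12500 to 391 μg/mL as stock series), sporangia incubated 24 h at 20 °C. About 100 sporangia per replicate scored for germination by light microscope. Experiment repeated, mean ± SD. IC50 by probit.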

[23] = system: Colletotrichum coccodes; assay: In vivo antifungal activity against Colletotrichum coccodes infected red pepper seedlings assessed as control of red pepper anthracnose development at 125 ug/ml treated 1 day before spore inoculation measured 3-7 days after inoculation; type: functional; method in brief: as §1
[24] = system: Puccinia recondita; assay: In vivo antifungal activity against Puccinia recondita infected wheat seedlings assessed as reduction in wheat leaf rust disease symptoms development at 250 ug/ml treated 1 day before spore inoculation measured 7 days after inoculation; type: functional; parameters: scale not given: the % may be the effect or the level left; method in brief: as §1
[25] = system: Phytophthora infestans; assay: Antifungal activity against Phytophthora infestans assessed as inhibition of zoospore germination incubated in the dark at 20 degC for 24 hr by light microscopy; type: functional, organism-based
Method in brief: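 Zoospores released by chilling sporangia 1 h at 4 °C, then filtered to remove sporangia. Test solution in MeOH mixed 1:100 with the suspension (1% MeOH control), loaded onto hole-slide glasses and kept humid at 20 °C for 24 h in the dark. Germinated cells counted per hole by light microscope. Experiment repeated, mean ± SD.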

[26] = system: Blumeria hordei; assay: In vivo antifungal activity against Blumeria graminis f. sp. hordei infected barley seedlings assessed as control of barley powdery mildew disease development at 250 ug/ml treated 1 day before spore inoculation measured 3-7 days after inoculation; type: functional; method in brief: as §1
[27] = system: Botrytis cinerea; assay: In vivo antifungal activity against Botryotinia fuckeliana infected in tomato seedlings assessed as control of tomato gray mold disease development at 250 ug/ml treated 1 day before spore inoculation measured 3-7 days after inoculation; type: functional; method in brief: as §1
[28] = system: Pyricularia oryzae; assay: In vivo antifungal activity against Magnaporthe oryzae infected rice seedlings assessed as control of rice blast disease development at 125 ug/ml treated 1 day before spore inoculation measured 3-7 days after inoculation; type: functional; method in brief: as §1
[29] = system: Blumeria hordei; assay: In vivo antifungal activity against Blumeria graminis f. sp. hordei infected barley seedlings assessed as control of barley powdery mildew disease development at 125 ug/ml treated 1 day before spore inoculation measured 3-7 days after inoculation; type: functional; method in brief: as §1
[30] = system: Phytophthora infestans; assay: In vivo antifungal activity against Phytophthora infestans zoospores infected tomato seedlings assessed as control of tomato late blight disease development at 2 ug/ml treated 1 day before spore inoculation measured 3 days after inoculation; type: functional; method in brief: as §1
[31] = system: Phytophthora infestans; assay: In vivo antifungal activity against Phytophthora infestans zoospores infected tomato seedlings assessed as control of tomato late blight disease development at 10 ug/ml treated 1 day before spore inoculation measured 3 days after inoculation; type: functional; method in brief: as §1
[32] = system: Puccinia recondita; assay: In vivo antifungal activity against Puccinia recondita infected wheat seedlings assessed as reduction in wheat leaf rust disease symptoms development at 2 ug/ml treated 1 day before spore inoculation measured 7 days after inoculation; type: functional; parameters: scale not given: the % may be the effect or the level left; method in brief: as §1
[33] = system: Puccinia recondita; assay: In vivo antifungal activity against Puccinia recondita infected wheat seedlings assessed as reduction in wheat leaf rust disease symptoms development at 10 ug/ml treated 1 day before spore inoculation measured 7 days after inoculation; type: functional; parameters: scale not given: the % may be the effect or the level left; method in brief: as §1
[34] = system: Caenorhabditis elegans; assay: Nematicidal activity against Caenorhabditis elegans assessed as mortality; type: functional

CCCCNC(=O)n1c(NC(=O)OC)nc2ccccc21 [BENOMYL] gave an Activity [1] of 100% and an Activity [2] of 75%.
CCCCCC[C@H](O)CCC[C@@H](O)[C@H]1CC[C@H]([C@H]2CC[C@H]([C@H](O)CCCCCCCCCCCCC3=C[C@H](C)OC3=O)O2)O1 (relative stereo) [REL-SQUAMOCIN] was tested, and the Activity [3] was 83.3%, the Activity [4] was 0% and the LC50 [5] was 54.9 µg/mL (≈ 88.1 µM). The Activity [6] was 50%, the Activity [7] was 0% and the LC50 [8] was over 100 µg/mL. It also gave an Activity [9] of 11.8%, an Activity [10] of 0% and an Activity [11] of 0%. It also gave an Activity [12] of 0%, an Activity [13] of 0% and an Activity [14] of 0%. For the same compound, the Activity [15] was 0%, the LC50 [16] was 0.006 µg/mL and the “growth inhibition (GI)” value [17] was 31%. The Activity [18] was 0%, the LC50 [19] was over 100 µg/mL and the Activity [20] was “Dose-dependent effect”. For the same compound, the mortality [21] was 100%, the IC50 [22] was 1.24 µg/mL (≈ 1.99 µM) and the inhibition [22] was “Dose-dependent effect”. The Activity [23] was 0%, the Activity [24] was 20% and the IC50 [25] was 3.05 µg/mL (≈ 4.9 µM). The inhibition [25] was “Dose-dependent effect”, the Activity [26] was 0% and the Activity [27] was 0%. It also gave an Activity [28] of 0% and an Activity [29] of 0%.
For COc1ccc(C(=CC(=O)N2CCOCC2)c2ccc(Cl)cc2)cc1OC [DIMETHOMORPH], the Activity [30] was 85% and the Activity [31] was 100%.
Work on C[Si](Cn1cncn1)(c1ccc(F)cc1)c1ccc(F)cc1 [FLUSILAZOLE] yielded an Activity [32] of 78% and an Activity [33] of 100%.
Work on CCCCCCCCCC[C@@H](O)[C@H]1CC[C@H]([C@H]2CC[C@H]([C@H](O)CCCCCCCCCC[C@@H](O)CC3=C[C@H](C)OC3=O)O2)O1 [REL-SQUAMOCIN-H] yielded an LC50 [5] of 24.3 µg/mL (≈ 39 µM), an LC50 [8] of over 100 µg/mL and an LC50 [16] of 0.012 µg/mL. The LC50 [19] was 71.2 µg/mL (≈ 114 µM), the mortality [21] was 100% and the LD100 [34] was 0.1 ppm.
